Values after ≈ are worked out from the molar mass of the structure shown.
Experiments:
Bifidobacterium animalis [1] = experiment: Antimicrobial activity against Bifidobacterium animalis ATCC 27536; type: functional
Summary of the method: (§1)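 Broth microdilution in MRS plus 0.05% L-cysteine-HCl. Mid-log culture adjusted to OD650 0.1, giving about 2.5 × 10^4 to 5.0 × 10^4 CFU/well, then added to twofold serial dilutions of agent. Plates incubated anaerobically at 37°C for 18 h and read at OD650. MIC is the lowest concentration matching the uninoculated blank OD, taken as the median of four repeats.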

Bifidobacterium bifidum [2] = experiment: Antimicrobial activity against Bifidobacterium bifidum R0071; type: functional; summary of the method: as §1
Bifidobacterium bifidum [3] = experiment: Antimicrobial activity against Bifidobacterium bifidum ATCC 15696; type: functional; summary of the method: as §1
Bifidobacterium bifidum [4] = experiment: Antimicrobial activity against Bifidobacterium bifidum BB12; type: functional; summary of the method: as §1
Bifidobacterium breve [5] = experiment: Antimicrobial activity against Bifidobacterium breve ATCC 15700; type: functional; summary of the method: as §1
[6] = Antimicrobial activity against Bifidobacterium infantis ATCC 15697; type: functional, Bifidobacterium longum subsp. infantis; conditions: Bifidobacterium longum; summary of the method: as §1
Bifidobacterium longum [7] = experiment: Antimicrobial activity against Bifidobacterium longum ATCC 15708; type: functional; summary of the method: as §1
Bifidobacterium longum [8] = experiment: Antimicrobial activity against Bifidobacterium longum R0175; type: functional; summary of the method: as §1
Bifidobacterium longum [9] = experiment: Antimicrobial activity against Bifidobacterium longum P/N 601377; type: functional; summary of the method: as §1
[10] = test system: Bifidobacterium pseudolongum; experiment: Antimicrobial activity against Bifidobacterium pseudolongum ATCC 25562; type: functional; summary of the method: as §1
[11] = test system: Bifidobacterium thermophilum; experiment: Antimicrobial activity against Bifidobacterium thermophilum ATCC 25866; type: functional; summary of the method: as §1
Bifidobacterium breve [12] = experiment: Antimicrobial activity against Bifidobacterium breve R0070; type: functional; summary of the method: as §1
Bifidobacterium animalis [13] = experiment: Antimicrobial activity against 60 min 1 M HCl-stressed Bifidobacterium animalis ATCC 27536 after 18 hrs; type: functional
Summary of the method: (§2)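 Mid-log MRS culture pelleted and resuspended in MRS broth brought to pH 2.0 with 1 M HCl, held anaerobically at 37°C for 60 min, then subcultured in MRS (pH 6.5) for 24 h anaerobically before MIC testing by broth microdilution (as for unstressed cells). Table footnote gives 18 h anaerobic regrowth after the stress. MIC is the median of four repetitions.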

Bifidobacterium bifidum [14] = experiment: Antimicrobial activity against 60 min 1 M HCl-stressed Bifidobacterium bifidum R0071 after 18 hrs; type: functional; summary of the method: as §2
Bifidobacterium bifidum [15] = experiment: Antimicrobial activity against 60 min 1 M HCl-stressed Bifidobacterium bifidum BB12 after 18 hrs; type: functional; summary of the method: as §2
Bifidobacterium breve [16] = experiment: Antimicrobial activity against 60 min 1 M HCl-stressed Bifidobacterium breve ATCC 15700 after 18 hrs; type: functional; summary of the method: as §2
Bifidobacterium breve [17] = experiment: Antimicrobial activity against 60 min 1 M HCl-stressed Bifidobacterium breve R0070 after 18 hrs; type: functional; summary of the method: as §2
[18] = Antimicrobial activity against 60 min 1 M HCl-stressed Bifidobacterium infantis ATCC 15697 after 18 hrs; type: functional, Bifidobacterium longum subsp. infantis; conditions: Bifidobacterium longum; summary of the method: as §2
Bifidobacterium longum [19] = experiment: Antimicrobial activity against 60 min 1 M HCl-stressed Bifidobacterium longum ATCC 15707 after 18 hrs; type: functional; summary of the method: as §2
Bifidobacterium longum [20] = experiment: Antimicrobial activity against 60 min 1 M HCl-stressed Bifidobacterium longum R0175 after 18 hrs; type: functional; summary of the method: as §2
Bifidobacterium longum [21] = experiment: Antimicrobial activity against 60 min 1 M HCl-stressed Bifidobacterium longum P/N 601377 after 18 hrs; type: functional; summary of the method: as §2
[22] = test system: Bifidobacterium pseudolongum; experiment: Antimicrobial activity against 60 min 1 M HCl-stressed Bifidobacterium pseudolongum ATCC 25562 after 18 hrs; type: functional; summary of the method: as §2
[23] = test system: Bifidobacterium thermophilum; experiment: Antimicrobial activity against 60 min 1 M HCl-stressed Bifidobacterium thermophilum ATCC 25866 after 18 hrs; type: functional; summary of the method: as §2
Bifidobacterium animalis [24] = experiment: Antimicrobial activity against 90 mins oxgall-stressed Bifidobacterium animalis ATCC 27536 after 18 hrs; type: functional
Summary of the method: (§3)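 Cells pelleted from mid-log MRS culture and resuspended in MRS (initial pH 6.5) with 0.3% (wt/vol) oxgall for 90 min anaerobically at 37°C. They were then regrown in MRS pH 6.5 for 24 h (footnote: 18 h) anaerobically and tested for MIC by the same broth microdilution assay. Median of four repetitions.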

Bifidobacterium bifidum [25] = experiment: Antimicrobial activity against 90 mins oxgall-stressed Bifidobacterium bifidum R0071 after 18 hrs; type: functional; summary of the method: as §3
Bifidobacterium bifidum [26] = experiment: Antimicrobial activity against 90 mins oxgall-stressed Bifidobacterium bifidum ATCC 15696 after 18 hrs; type: functional; summary of the method: as §3
Bifidobacterium bifidum [27] = experiment: Antimicrobial activity against 90 mins oxgall-stressed Bifidobacterium bifidum BB12 after 18 hrs; type: functional; summary of the method: as §3
Bifidobacterium breve [28] = experiment: Antimicrobial activity against 90 mins oxgall-stressed Bifidobacterium breve ATCC 15700 after 18 hrs; type: functional; summary of the method: as §3
Bifidobacterium breve [29] = experiment: Antimicrobial activity against 90 mins oxgall-stressed Bifidobacterium breve R0070 after 18 hrs; type: functional; summary of the method: as §3
[30] = Antimicrobial activity against 90 mins oxgall-stressed Bifidobacterium infantis ATCC 15697 after 18 hrs; type: functional, Bifidobacterium longum subsp. infantis; conditions: Bifidobacterium longum; summary of the method: as §3
Bifidobacterium longum [31] = experiment: Antimicrobial activity against 90 mins oxgall-stressed Bifidobacterium longum ATCC 15707 after 18 hrs; type: functional; summary of the method: as §3
Bifidobacterium longum [32] = experiment: Antimicrobial activity against 90 mins oxgall-stressed Bifidobacterium longum ATCC 15708 after 18 hrs; type: functional; summary of the method: as §3
Bifidobacterium longum [33] = experiment: Antimicrobial activity against Bifidobacterium longum ATCC 15707; type: functional; summary of the method: as §1
Bifidobacterium longum [34] = experiment: Antimicrobial activity against 90 mins oxgall-stressed Bifidobacterium longum R0175 after 18 hrs; type: functional; summary of the method: as §3
Bifidobacterium longum [35] = experiment: Antimicrobial activity against 90 mins oxgall-stressed Bifidobacterium longum P/N 601377 after 18 hrs; type: functional; summary of the method: as §3
[36] = test system: Bifidobacterium pseudolongum; experiment: Antimicrobial activity against 90 mins oxgall-stressed Bifidobacterium pseudolongum ATCC 25562 after 18 hrs; type: functional; summary of the method: as §3
[37] = test system: Bifidobacterium thermophilum; experiment: Antimicrobial activity against 90 mins oxgall-stressed Bifidobacterium thermophilum ATCC 25866 after 18 hrs; type: functional; summary of the method: as §3
Bifidobacterium animalis [38] = experiment: Antimicrobial activity against 90 mins hydrogen peroxide-stressed Bifidobacterium animalis ATCC 27536 after 18 hrs; type: functional
Summary of the method: (§4)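 Stress applied for 90 min at 37°C under anaerobic conditions, using MRS (initial pH 6.5) containing H2O2 at each strain's own inhibitory concentration. The H2O2 level was set beforehand by microplate tolerance testing. Challenged cells were regrown in MRS for 24 h (footnote: 18 h) before MIC testing by broth microdilution. Median of four repetitions.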

Bifidobacterium bifidum [39] = experiment: Antimicrobial activity against 90 mins hydrogen peroxide-stressed Bifidobacterium bifidum R0071 after 18 hrs; type: functional; summary of the method: as §4
Bifidobacterium bifidum [40] = experiment: Antimicrobial activity against 90 mins hydrogen peroxide-stressed Bifidobacterium bifidum BB12 after 18 hrs; type: functional; summary of the method: as §4
Bifidobacterium breve [41] = experiment: Antimicrobial activity against 90 mins hydrogen peroxide-stressed Bifidobacterium breve ATCC 15700 after 18 hrs; type: functional; summary of the method: as §4
Bifidobacterium breve [42] = experiment: Antimicrobial activity against 90 mins hydrogen peroxide-stressed Bifidobacterium breve R0070 after 18 hrs; type: functional; summary of the method: as §4
Bifidobacterium longum [43] = experiment: Antimicrobial activity against 90 mins hydrogen peroxide-stressed Bifidobacterium longum ATCC 15707 after 18 hrs; type: functional; summary of the method: as §4
Bifidobacterium longum [44] = experiment: Antimicrobial activity against 90 mins hydrogen peroxide-stressed Bifidobacterium longum ATCC 15708 after 18 hrs; type: functional; summary of the method: as §4
Bifidobacterium longum [45] = experiment: Antimicrobial activity against 90 mins hydrogen peroxide-stressed Bifidobacterium longum R0175 after 18 hrs; type: functional; summary of the method: as §4
Bifidobacterium longum [46] = experiment: Antimicrobial activity against 90 mins hydrogen peroxide-stressed Bifidobacterium longum P/N 601377 after 18 hrs; type: functional; summary of the method: as §4
[47] = test system: Bifidobacterium thermophilum; experiment: Antimicrobial activity against 90 mins hydrogen peroxide-stressed Bifidobacterium thermophilum ATCC 25866 after 18 hrs; type: functional; summary of the method: as §4

MIC (Bifidobacterium animalis [1]): 3.9 µg/mL (≈ 5.31 µM)
MIC (Bifidobacterium bifidum [2]): 1.9 µg/mL (≈ 2.59 µM)
MIC (Bifidobacterium bifidum [3]): 7.8 µg/mL (≈ 10.6 µM)
MIC (Bifidobacterium bifidum [4]): 15.6 µg/mL (≈ 21.3 µM)
MIC (Bifidobacterium breve [5]): 1.95 µg/mL (≈ 2.66 µM)
MIC [6]: 15.6 µg/mL (≈ 21.3 µM)
MIC (Bifidobacterium longum [7]): 3.9 µg/mL (≈ 5.31 µM)
MIC (Bifidobacterium longum [8]): 0.98 µg/mL (≈ 1.34 µM)
MIC (Bifidobacterium longum [9]): 0.98 µg/mL (≈ 1.34 µM)
MIC [10]: 3.9 µg/mL (≈ 5.31 µM)
MIC [11]: 0.98 µg/mL (≈ 1.34 µM)
MIC (Bifidobacterium breve [12]): 0.98 µg/mL (≈ 1.34 µM)
MIC (Bifidobacterium animalis [13]): 1.9 µg/mL (≈ 2.59 µM)
MIC (Bifidobacterium bifidum [14]): 0.98 µg/mL (≈ 1.34 µM)
MIC (Bifidobacterium bifidum [15]): 3.9 µg/mL (≈ 5.31 µM)
MIC (Bifidobacterium breve [16]): 3.9 µg/mL (≈ 5.31 µM)
MIC (Bifidobacterium breve [17]): 0.98 µg/mL (≈ 1.34 µM)
MIC [18]: 3.9 µg/mL (≈ 5.31 µM)
MIC (Bifidobacterium longum [19]): 0.98 µg/mL (≈ 1.34 µM)
MIC (Bifidobacterium longum [20]): 0.98 µg/mL (≈ 1.34 µM)
MIC (Bifidobacterium longum [21]): 0.98 µg/mL (≈ 1.34 µM)
MIC [22]: 3.9 µg/mL (≈ 5.31 µM)
MIC [23]: 0.98 µg/mL (≈ 1.34 µM)
MIC (Bifidobacterium animalis [24]): 1.9 µg/mL (≈ 2.59 µM)
MIC (Bifidobacterium bifidum [25]): 3.9 µg/mL (≈ 5.31 µM)
MIC (Bifidobacterium bifidum [26]): 3.9 µg/mL (≈ 5.31 µM)
MIC (Bifidobacterium bifidum [27]): 3.9 µg/mL (≈ 5.31 µM)
MIC (Bifidobacterium breve [28]): 0.98 µg/mL (≈ 1.34 µM)
MIC (Bifidobacterium breve [29]): 0.98 µg/mL (≈ 1.34 µM)
MIC [30]: 3.9 µg/mL (≈ 5.31 µM)
MIC (Bifidobacterium longum [31]): 3.9 µg/mL (≈ 5.31 µM)
MIC (Bifidobacterium longum [32]): 1.9 µg/mL (≈ 2.59 µM)
MIC (Bifidobacterium longum [33]): 0.98 µg/mL (≈ 1.34 µM)
MIC (Bifidobacterium longum [34]): 1.9 µg/mL (≈ 2.59 µM)
MIC (Bifidobacterium longum [35]): 3.9 µg/mL (≈ 5.31 µM)
MIC [36]: 3.9 µg/mL (≈ 5.31 µM)
MIC [37]: 3.9 µg/mL (≈ 5.31 µM)
MIC (Bifidobacterium animalis [38]): 0.98 µg/mL (≈ 1.34 µM)
MIC (Bifidobacterium bifidum [39]): 500 µg/mL (≈ 681 µM)
MIC (Bifidobacterium bifidum [40]): 0.98 µg/mL (≈ 1.34 µM)
MIC (Bifidobacterium breve [41]): 0.98 µg/mL (≈ 1.34 µM)
MIC (Bifidobacterium breve [42]): 0.98 µg/mL (≈ 1.34 µM)
MIC (Bifidobacterium longum [43]): 0.98 µg/mL (≈ 1.34 µM)
MIC (Bifidobacterium longum [44]): 0.98 µg/mL (≈ 1.34 µM)
MIC (Bifidobacterium longum [45]): 0.98 µg/mL (≈ 1.34 µM)
MIC (Bifidobacterium longum [46]): 1.9 µg/mL (≈ 2.59 µM)
MIC [47]: 0.98 µg/mL (≈ 1.34 µM)
SMILES: CC[C@H]1OC(=O)[C@H](C)[C@@H](O[C@H]2C[C@@](C)(OC)[C@@H](O)[C@H](C)O2)[C@H](C)[C@@H](O[C@@H]2O[C@H](C)C[C@H](N(C)C)[C@H]2O)[C@](C)(O)C[C@@H](C)C(=O)[C@H](C)[C@@H](O)[C@]1(C)O [ERYTHROMYCIN]

From ChEMBL document CHEMBL1142148, “Antibiotic susceptibility profile of bifidobacteria as affected by oxgall, acid, and hydrogen peroxide stress” (2007)
